Data from ChEMBL document CHEMBL1140375, “Selective inhibitors of the serine protease plasmin: probing the S3 and S3' subsites using a combinatorial library” (J Med Chem, 2005).
Starred links: 1 amine or outer side, 2 acyl side, 3 side chain; linkers in the order of their positions; H or OH if unused. Non-standard residues stand in square brackets, D forms with d. Residues, ends and D or L forms follow the SMILES beside them. *: point of attachment. Gly(2S-L-tryptophyl) = N[C@H](C(=O)O)C(=O)[C@@H](N)Cc1c[nH]c2ccccc12; X1 = O=C1[C@@H](CCC(=O)[*:2])CCC[C@H]1N[*:1]; Cbz = O=C(OCc1ccccc1)*

Tests used:
[1] = target: Plasminogen (Homo sapiens, UniProt P00747); experiment: Inhibitory concentration against plasmin
Plasminogen, sequence (P00747 97-580 limits assumed): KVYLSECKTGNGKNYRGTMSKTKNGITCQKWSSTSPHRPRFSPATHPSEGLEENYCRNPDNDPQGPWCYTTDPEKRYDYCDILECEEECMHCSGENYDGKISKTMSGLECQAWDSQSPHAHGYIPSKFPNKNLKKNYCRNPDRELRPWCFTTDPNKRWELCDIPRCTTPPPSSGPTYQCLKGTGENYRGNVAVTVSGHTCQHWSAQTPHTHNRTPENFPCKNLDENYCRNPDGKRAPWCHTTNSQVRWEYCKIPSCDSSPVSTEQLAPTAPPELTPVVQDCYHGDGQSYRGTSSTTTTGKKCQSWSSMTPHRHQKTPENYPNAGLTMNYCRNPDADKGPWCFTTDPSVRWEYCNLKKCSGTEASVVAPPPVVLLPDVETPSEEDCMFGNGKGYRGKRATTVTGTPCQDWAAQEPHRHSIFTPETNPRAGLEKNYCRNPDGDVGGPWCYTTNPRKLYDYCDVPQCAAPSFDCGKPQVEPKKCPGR
Plasminogen, sequence (P00747 581-810 limits assumed): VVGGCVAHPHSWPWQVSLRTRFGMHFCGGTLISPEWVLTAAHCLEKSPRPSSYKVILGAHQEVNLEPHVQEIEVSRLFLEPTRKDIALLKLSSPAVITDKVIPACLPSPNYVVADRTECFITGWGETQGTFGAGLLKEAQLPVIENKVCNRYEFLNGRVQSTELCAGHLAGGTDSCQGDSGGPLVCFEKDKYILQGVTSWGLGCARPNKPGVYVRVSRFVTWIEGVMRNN
Method in brief: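 Plasmin is cleaving D-Val-Leu-Lys-pNA, kept constant at its measured KM (167 μM). Reactions were run at 25 °C in 50 mM sodium phosphate buffer, pH 7.4, containing 10% DMSO final. Initial velocity was read as p-nitroaniline release at 405 nm between 30 and 120 s post-mixing. IC50 was determined from inhibited versus uninhibited rates.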

[2] = target: Prothrombin (Homo sapiens, UniProt P00734); experiment: Inhibitory concentration against thrombin
Method in brief: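 Thrombin is tested against chromogenic D-Phe-Pip-Arg-pNA at its KM, measured as 45 μM. Conditions were 50 mM sodium phosphate (pH 7.4), 10% DMSO final, 25 °C. p-Nitroaniline formation was followed at 405 nm from 30 to 120 s after mixing to give initial rates, from which IC50 was obtained.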

[3] = target: Plasma kallikrein (Homo sapiens, UniProt P03952); experiment: Inhibitory concentration against kallikrein
Plasma kallikrein, sequence (P03952 20-390 limits assumed): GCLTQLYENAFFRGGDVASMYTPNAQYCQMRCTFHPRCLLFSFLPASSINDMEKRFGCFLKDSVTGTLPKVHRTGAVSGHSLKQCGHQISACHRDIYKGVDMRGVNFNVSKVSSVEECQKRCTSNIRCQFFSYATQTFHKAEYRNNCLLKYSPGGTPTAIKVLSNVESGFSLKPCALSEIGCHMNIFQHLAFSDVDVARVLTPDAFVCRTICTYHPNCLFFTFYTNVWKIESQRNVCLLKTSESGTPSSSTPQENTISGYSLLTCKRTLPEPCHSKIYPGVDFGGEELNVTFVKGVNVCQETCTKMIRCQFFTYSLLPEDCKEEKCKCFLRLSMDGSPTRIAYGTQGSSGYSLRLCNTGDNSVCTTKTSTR
Plasma kallikrein, sequence (P03952 391-638 limits assumed): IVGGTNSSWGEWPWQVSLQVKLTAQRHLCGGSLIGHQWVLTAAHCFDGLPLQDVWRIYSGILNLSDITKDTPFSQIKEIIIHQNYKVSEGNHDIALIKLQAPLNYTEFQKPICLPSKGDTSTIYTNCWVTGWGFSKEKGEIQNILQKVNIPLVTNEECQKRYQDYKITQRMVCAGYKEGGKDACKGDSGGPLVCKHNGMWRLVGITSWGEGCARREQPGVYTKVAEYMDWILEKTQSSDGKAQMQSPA

[4] = target: Serine protease 1 (Homo sapiens, UniProt P07477); experiment: Inhibitory concentration against trypsin
Serine protease 1, sequence (P07477 whole entry): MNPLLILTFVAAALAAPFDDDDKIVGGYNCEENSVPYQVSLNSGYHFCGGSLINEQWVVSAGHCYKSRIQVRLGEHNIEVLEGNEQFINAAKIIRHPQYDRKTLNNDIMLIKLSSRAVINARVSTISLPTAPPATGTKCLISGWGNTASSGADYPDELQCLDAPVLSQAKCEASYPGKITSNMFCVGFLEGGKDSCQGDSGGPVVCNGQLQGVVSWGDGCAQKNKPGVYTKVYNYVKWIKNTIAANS
Method in brief: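 For trypsin, the substrate was D-Phe-Pip-Arg-pNA at its KM of 122 μM. Assays were run at 25 °C in 50 mM sodium phosphate pH 7.4 with 10% DMSO final. Initial rates came from the 405 nm p-nitroaniline signal over 30–120 s after mixing. IC50 values came from comparing rates with and without inhibitor.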

Structure (SMILES) | IC50 [1] | IC50 [2] | IC50 [3] | IC50 [4]
COC(=O)[C@@H](NC(=O)[C@@H](NC(=O)CC[C@H]1CCC[C@@H](NC(=O)[C@@H](NC(=O)[C@@H](NC(=O)OCc2ccccc2)C(=O)[C@@H](N)Cc2c[nH]c3ccccc23)C(=O)[C@@H](N)Cc2c[nH]c3ccccc23)C1=O)C(=O)[C@@H](N)Cc1c[nH]c2ccccc12)C(=O)[C@@H](N)Cc1ccccc1 | 3.3 µM |  |  | 
COC(=O)[C@@H](NC(=O)[C@@H](NC(=O)CC[C@H]1CCC[C@@H](NC(=O)[C@@H](NC(=O)[C@@H](NC(=O)OCc2ccccc2)C(=O)[C@@H](N)Cc2c[nH]c3ccccc23)C(=O)[C@@H](N)Cc2c[nH]c3ccccc23)C1=O)C(=O)[C@@H](N)Cc1c[nH]c2ccccc12)C(=O)[C@@H](N)C(C)C | 14.1 µM |  |  | 
COC(=O)[C@@H](NC(=O)[C@@H](NC(=O)CC[C@H]1CCC[C@@H](NC(=O)[C@@H](NC(=O)[C@@H](NC(=O)OCc2ccccc2)C(=O)[C@@H](N)Cc2c[nH]c3ccccc23)C(=O)[C@@H](N)Cc2c[nH]c3ccccc23)C1=O)C(=O)[C@@H](N)Cc1c[nH]c2ccccc12)C(=O)[C@@H](N)Cc1c[nH]c2ccccc12 (Cbz-[Gly(2S-L-tryptophyl)][Gly(2S-L-tryptophyl)][X1][Gly(2S-L-tryptophyl)][Gly(2S-L-tryptophyl)]-OMe) | 3.6 µM |  |  | 
CC[C@H](C)[C@H](N)C(=O)[C@H](NC(=O)[C@@H](NC(=O)CC[C@H]1CCC[C@@H](NC(=O)[C@@H](NC(=O)[C@@H](NC(=O)OCc2ccccc2)C(=O)[C@@H](N)Cc2c[nH]c3ccccc23)C(=O)[C@@H](N)Cc2c[nH]c3ccccc23)C1=O)C(=O)[C@@H](N)Cc1c[nH]c2ccccc12)C(=O)OC | 13.5 µM |  |  | 
COC(=O)[C@@H](NC(=O)[C@@H](NC(=O)CC[C@H]1CCC[C@@H](NC(=O)[C@@H](NC(=O)[C@@H](NC(=O)OCc2ccccc2)C(=O)[C@@H](N)Cc2c[nH]c3ccccc23)C(=O)[C@@H](N)Cc2c[nH]c3ccccc23)C1=O)C(=O)[C@@H](N)Cc1c[nH]c2ccccc12)C(=O)[C@H](C)N | 6.6 µM |  |  | 
COC(=O)[C@@H](NC(=O)[C@@H](NC(=O)CC[C@H]1CCC[C@@H](NC(=O)[C@@H](NC(=O)[C@@H](NC(=O)OCc2ccccc2)C(=O)[C@@H](N)Cc2c[nH]c3ccccc23)C(=O)[C@@H](N)Cc2c[nH]c3ccccc23)C1=O)C(=O)[C@@H](N)Cc1c[nH]c2ccccc12)C(=O)[C@@H](N)Cc1ccc(O)cc1 | 2.7 µM | > 400 µM | > 400 µM | > 400 µM
COC(=O)[C@@H](NC(=O)[C@@H](NC(=O)CC[C@H]1CCC[C@@H](NC(=O)[C@@H](NC(=O)[C@@H](NC(=O)OCc2ccccc2)C(=O)[C@@H](N)Cc2c[nH]c3ccccc23)C(=O)[C@@H](N)Cc2c[nH]c3ccccc23)C1=O)C(=O)[C@@H](N)Cc1c[nH]c2ccccc12)C(=O)[C@@H](N)CC(C)C | 3.2 µM |  |  | 
